Data as given in ChEMBL document CHEMBL3861973, “Caldoramide, a Modified Pentapeptide from the Marine Cyanobacterium Caldora penicillata” (J Nat Prod, 2016).

How the values were obtained:
[1] = Cytotoxicity against oncogenic KRAS knockout human HCT116 cells expressing wild type KRAS assessed as reduction in cell viability measured after 48 hrs by MTT assay relative to parental HCT116 cells; format: functional; conditions: HCT-116, 48 h
Summary of the method: (§1)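 Same isogenic HCT116 MTT set-up: cells in DMEM + 10% FBS at 37 °C, 5% CO2, 10,000 cells/well, dosed at graded concentrations after 24 h, MTT read 48 h post-treatment. Maximum efficacy in each knockout line expressed as percent of that in parental HCT116.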

[2] = Cytotoxicity against oncogenic KRAS knockout human HCT116 cells assessed as reduction in cell viability measured after 48 hrs by MTT assay; format: functional, cell-based; conditions: HCT-116, 48 h
Summary of the method: (§2)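 Parental HCT116, HIF-1α/HIF-2α double-knockout and oncogenic-KRAS-knockout (wild-type KRAS) isogenic lines grown in DMEM + 10% FBS, 37 °C, 5% CO2. Seeded at 10,000 cells/well; compound added at various concentrations 24 h later.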

[3] = Cytotoxicity against human HIF1alpha and HIF2alpha deficit HCT116 cells assessed as reduction in cell viability measured after 48 hrs by MTT assay; format: functional, cell-based; conditions: HCT-116, 48 h; summary of the method: as §2
[4] = Cytotoxicity against human HCT116 cells assessed as reduction in cell viability measured after 48 hrs by MTT assay; format: functional, cell-based; conditions: HCT-116, 48 h; summary of the method: as §2
[5] = Cytotoxicity against human HIF1alpha and HIF2alpha deficit HCT116 cells assessed as reduction in cell viability measured after 48 hrs by MTT assay relative to parental HCT116 cells; format: functional; conditions: HCT-116, 48 h; summary of the method: as §1
[6] = Cytotoxicity against human HIF1alpha and HIF2alpha deficit HCT116 cells assessed as reduction of cell viability measured after 48 hrs by ATPlite 1step luminescence assay relative to parental HCT116 cells; format: functional; conditions: HCT-116, 48 h
[7] = tested on: HCT-116; test: Selectivity ratio of IC50 for oncogenic KRAS knockout human HCT116 cells to IC50 for human HCT116 cells; format: functional
[8] = Cytotoxicity against oncogenic KRAS knockout human HCT116 cells expressing wild type KRAS assessed as reduction in cell viability measured after 48 hrs by ATPlite 1step luminescence assay relative to parental HCT116 cells; format: functional; conditions: HCT-116, 48 h
[9] = Cytotoxicity against human HCT116 cells assessed as reduction in cell viability measured after 48 hrs by ATPlite 1step luminescence assay; format: functional, cell-based; conditions: HCT-116, 48 h
[10] = Cytotoxicity against oncogenic KRAS knockout human HCT116 cells expressing wild type KRAS assessed as reduction in cell viability measured after 48 hrs by ATPlite 1step luminescence assay; format: functional, cell-based; conditions: HCT-116, 48 h
[11] = tested on: HCT-116; test: Selectivity ratio of IC50 for human HIF1alpha and HIF2alpha deficit HCT116 cells to IC50 for human HCT116 cells; format: functional
[12] = Cytotoxicity against human HIF1alpha and HIF2alpha deficit HCT116 cells assessed as reduction in cell viability measured after 48 hrs by ATPlite 1step luminescence assay; format: functional, cell-based; conditions: HCT-116, 48 h

Structure (SMILES): CC[C@H](C)[C@@H](C(=O)N1C(=O)C=C(OC)[C@@H]1Cc1ccccc1)N(C)C(=O)[C@H](C(C)C)N(C)C(=O)[C@@H](NC(=O)[C@H](C(C)C)N(C)C)C(C)C
- Emax [1]: 100%
- IC50 [2]: 8600 nM
- IC50 [3]: 5200 nM
- IC50 [4]: 3900 nM
- Emax [5]: 67%

Structure (SMILES): CC[C@H](C)[C@@H]([C@@H](CC(=O)N1CCC[C@H]1[C@H](OC)[C@@H](C)C(=O)N[C@@H](Cc1ccccc1)c1nccs1)OC)N(C)C(=O)[C@@H](NC(=O)[C@H](C(C)C)N(C)C)C(C)C [DOLASTATIN-10]
- Emax [6]: 74%
- Ratio IC50 [7]: >50
- Emax [8]: 83%
- IC50 [9]: 0.48 nM
- IC50 [10]: 24 nM
- Ratio IC50 [11]: >50
- IC50 [12]: 65 nM

Structure (SMILES): CCCCCCCC(=O)SCC/C=C/[C@@H]1CC(=O)NCc2nc(cs2)C2=N[C@@](C)(CS2)C(=O)N[C@@H](C(C)C)C(=O)O1 [LARGAZOLE]
- Emax [6]: 70%
- Emax [8]: 67%
- IC50 [9]: 6.41 nM
- IC50 [10]: 3.7 nM
- IC50 [12]: 18 nM
